Measured values: ChEMBL document CHEMBL5724801, “EUbOPEN Chemogenomics Library - Multiplex” (2024)
Several values for one entry are separate records, joined by “and”; a condition that tells them apart may be missing. Equal entries are not always repeated.

System: U2OS
Assay: Multiplex assay against U2OS
Assay type: toxicity, cell-based
Conditions: human
How it was run: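 Cells were classed with CellPathfinder machine-learning gating, first as Hoechst high-intensity objects or normal cells, then (normal cells) as healthy, pyknosed or fragmented nuclei, and finally (pyknosed cells) as mitotic or apoptotic. Staining of live cells at seeding used Hoechst33342, BioTracker Green Microtubule Cytoskeleton Dye, MitoTracker Red and Annexin V Alexa Fluor 680, with imaging on a CQ1 microscope at 37°C and 5% CO2 after compound addition. Tubulin, mitochondrial-mass and membrane-permeability phenotypes are per cents of healthy-nucleus cells.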

[1] = 12 h, 1 µM, compound concentration 1 uM
[2] = 12 h, 10 µM, compound concentration 10 uM
[3] = 24 h, 1 µM, compound concentration 1 uM
[4] = 24 h, 10 µM, compound concentration 10 uM
[5] = 48 h, 1 µM, compound concentration 1 uM
[6] = 48 h, 10 µM, compound concentration 10 uM

CN[C@@H](C)C(=O)N[C@H](C(=O)N1CCC[C@H]1C(=O)Nc1snnc1-c1ccccc1)C1CCCCC1 [GDC-0152]
Population Apoptotic (%) [1]: 60% and 89%
Population Fragmented Nuclei (%) [1]: 25% and 21%
Population Healthy Nuclei (%) [1]: 61% and 60%
Population Hoechst High Intensity Objects (%) [1]: 5% and 11%
Population Membrane Permeable-Phenotype (%) [1]: 51% and 50%
Population Mitochondria Different-Phenotype (%) [1]: 24% and 38%
Population Normal (%) [1]: 94% and 88%
Population Pyknosed Nuclei (%) [1]: 13% and 17%
Population Tubulin-Different-Phenotype (%) [1]: 47% and 52%
Total Cell Count [1]: 176 and 121
Population Apoptotic (%) [2]: 72% and 70%
Population Fragmented Nuclei (%) [2]: 39% and 18%
Population Healthy Nuclei (%) [2]: 44% and 65%
Population Hoechst High Intensity Objects (%) [2]: 4% and 5%
Population Membrane Permeable-Phenotype (%) [2]: 65% and 73%
Population Mitochondria Different-Phenotype (%) [2]: 61% and 70%
Population Mitotic Cells (%) [2]: 27% and 29%
Population Normal (%) [2]: 95% and 94%
Population Pyknosed Nuclei (%) [2]: 16% and 15%
Population Tubulin-Different-Phenotype (%) [2]: 76% and 91%
Total Cell Count [2]: 208 and 114
Population Apoptotic (%) [3]: 72% and 85%
Population Fragmented Nuclei (%) [3]: 21% and 34%
Population Healthy Nuclei (%) [3]: 55% and 44%
Population Hoechst High Intensity Objects (%) [3]: 5% and 8%
Population Membrane Permeable-Phenotype (%) [3]: 20% and 25%
Population Mitochondria Different-Phenotype (%) [3]: 18% and 28%
Population Mitotic Cells (%) [3]: 27% and 14%
Population Normal (%) [3]: 94% and 91%
Population Pyknosed Nuclei (%) [3]: 23% and 21%
Population Tubulin-Different-Phenotype (%) [3]: 19% and 27%
Total Cell Count [3]: 196 and 144
Population Apoptotic (%) [4]: 68% and 92%
Population Fragmented Nuclei (%) [4]: 36% and 20%
Population Healthy Nuclei (%) [4]: 43% and 40%
Population Hoechst High Intensity Objects (%) [4]: 3% and 10%
Population Membrane Permeable-Phenotype (%) [4]: 53% and 59%
Population Mitochondria Different-Phenotype (%) [4]: 59% and 65%
Population Normal (%) [4]: 96% and 89%
Population Pyknosed Nuclei (%) [4]: 20% and 38%
Population Tubulin-Different-Phenotype (%) [4]: 59% and 81%
Total Cell Count [4]: 220 and 121
Population Apoptotic (%) [5]: 93% and 88%
Population Fragmented Nuclei (%) [5]: 35%
Population Healthy Nuclei (%) [5]: 32% and 30%
Population Hoechst High Intensity Objects (%) [5]: 8%
Population Membrane Permeable-Phenotype (%) [5]: 16% and 38%
Population Mitochondria Different-Phenotype (%) [5]: 12% and 17%
Population Mitotic Cells (%) [5]: 6% and 11%
Population Normal (%) [5]: 91%
Population Pyknosed Nuclei (%) [5]: 32% and 34%
Population Tubulin-Different-Phenotype (%) [5]: 9% and 27%
Total Cell Count [5]: 246 and 170
Population Apoptotic (%) [6]: 100% and 98%
Population Fragmented Nuclei (%) [6]: 47% and 45%
Population Healthy Nuclei (%) [6]: 22% and 8%
Population Hoechst High Intensity Objects (%) [6]: 11% and 14%
Population Membrane Permeable-Phenotype (%) [6]: 39% and 80%
Population Mitochondria Different-Phenotype (%) [6]: 39% and 50%
Population Mitotic Cells (%) [6]: 0% and 1%
Population Normal (%) [6]: 88% and 85%
Population Pyknosed Nuclei (%) [6]: 29% and 45%
Population Tubulin-Different-Phenotype (%) [6]: 43% and 80%
Total Cell Count [6]: 246 and 138

CSc1nc(NC2CCCC2)c([N+](=O)[O-])c(NC2CCCC2)n1 [GS-39783]
Population Apoptotic (%) [1]: 82% and 80%
Population Fragmented Nuclei (%) [1]: 25% and 18%
Population Healthy Nuclei (%) [1]: 66% and 76%
Population Hoechst High Intensity Objects (%) [1]: 2% and 3%
Population Membrane Permeable-Phenotype (%) [1]: 4%
Population Mitochondria Different-Phenotype (%) [1]: 3% and 0%
Population Mitotic Cells (%) [1]: 17% and 20%
Population Normal (%) [1]: 97% and 96%
Population Pyknosed Nuclei (%) [1]: 8% and 5%
Population Tubulin-Different-Phenotype (%) [1]: 1%
Total Cell Count [1]: 209 and 96
Population Apoptotic (%) [2]: 88% and 100%
Population Fragmented Nuclei (%) [2]: 30% and 19%
Population Healthy Nuclei (%) [2]: 63% and 75%
Population Hoechst High Intensity Objects (%) [2]: 3% and 1%
Population Membrane Permeable-Phenotype (%) [2]: 9%
Population Mitochondria Different-Phenotype (%) [2]: 5% and 0%
Population Mitotic Cells (%) [2]: 11% and 0%
Population Normal (%) [2]: 96% and 98%
Population Pyknosed Nuclei (%) [2]: 5% and 4%
Population Tubulin-Different-Phenotype (%) [2]: 4% and 6%
Total Cell Count [2]: 322 and 145
Population Apoptotic (%) [3]: 87% and 84%
Population Fragmented Nuclei (%) [3]: 22% and 20%
Population Healthy Nuclei (%) [3]: 64% and 68%
Population Hoechst High Intensity Objects (%) [3]: 2% and 1%
Population Membrane Permeable-Phenotype (%) [3]: 2% and 1%
Population Mitochondria Different-Phenotype (%) [3]: 1%
Population Mitotic Cells (%) [3]: 12% and 15%
Population Normal (%) [3]: 97% and 98%
Population Pyknosed Nuclei (%) [3]: 12% and 11%
Population Tubulin-Different-Phenotype (%) [3]: 1% and 0%
Total Cell Count [3]: 269 and 119
Population Apoptotic (%) [4]: 85% and 88%
Population Fragmented Nuclei (%) [4]: 26% and 18%
Population Healthy Nuclei (%) [4]: 66% and 75%
Population Hoechst High Intensity Objects (%) [4]: 2% and 3%
Population Membrane Permeable-Phenotype (%) [4]: 6% and 9%
Population Mitochondria Different-Phenotype (%) [4]: 6% and 2%
Population Mitotic Cells (%) [4]: 14% and 11%
Population Normal (%) [4]: 97% and 96%
Population Pyknosed Nuclei (%) [4]: 6% and 5%
Population Tubulin-Different-Phenotype (%) [4]: 4% and 5%
Total Cell Count [4]: 341 and 164
Population Apoptotic (%) [5]: 88% and 92%
Population Fragmented Nuclei (%) [5]: 18% and 21%
Population Healthy Nuclei (%) [5]: 70% and 71%
Population Hoechst High Intensity Objects (%) [5]: 1% and 0%
Population Membrane Permeable-Phenotype (%) [5]: 3%
Population Mitochondria Different-Phenotype (%) [5]: 1%
Population Mitotic Cells (%) [5]: 11% and 7%
Population Normal (%) [5]: 98% and 100%
Population Pyknosed Nuclei (%) [5]: 11% and 7%
Population Tubulin-Different-Phenotype (%) [5]: 1% and 3%
Total Cell Count [5]: 382 and 185
Population Apoptotic (%) [6]: 89% and 85%
Population Fragmented Nuclei (%) [6]: 23% and 12%
Population Healthy Nuclei (%) [6]: 67% and 81%
Population Hoechst High Intensity Objects (%) [6]: 2% and 0%
Population Membrane Permeable-Phenotype (%) [6]: 5% and 4%
Population Mitochondria Different-Phenotype (%) [6]: 1% and 3%
Population Mitotic Cells (%) [6]: 10% and 14%
Population Normal (%) [6]: 97% and 99%
Population Pyknosed Nuclei (%) [6]: 8% and 6%
Population Tubulin-Different-Phenotype (%) [6]: 2% and 3%
Total Cell Count [6]: 462 and 231

CC(C)c1noc(N2CCC(COc3ccc(-c4ccc(S(C)(=O)=O)cc4)nc3)CC2)n1 [GSK-1292263]
Population Apoptotic (%) [1]: 72% and 100%
Population Fragmented Nuclei (%) [1]: 27% and 16%
Population Healthy Nuclei (%) [1]: 62% and 77%
Population Hoechst High Intensity Objects (%) [1]: 2% and 1%
Population Membrane Permeable-Phenotype (%) [1]: 3% and 4%
Population Mitochondria Different-Phenotype (%) [1]: 2% and 0%
Population Normal (%) [1]: 97% and 98%
Population Pyknosed Nuclei (%) [1]: 10% and 5%
Population Tubulin-Different-Phenotype (%) [1]: 0% and 2%
Total Cell Count [1]: 177 and 114
Population Apoptotic (%) [2]: 90% and 100%
Population Fragmented Nuclei (%) [2]: 31% and 20%
Population Healthy Nuclei (%) [2]: 60% and 73%
Population Hoechst High Intensity Objects (%) [2]: 2% and 0%
Population Membrane Permeable-Phenotype (%) [2]: 10%
Population Mitochondria Different-Phenotype (%) [2]: 6% and 8%
Population Mitotic Cells (%) [2]: 10% and 0%
Population Normal (%) [2]: 97% and 100%
Population Pyknosed Nuclei (%) [2]: 7% and 5%
Population Tubulin-Different-Phenotype (%) [2]: 6%
Total Cell Count [2]: 262 and 134
Population Apoptotic (%) [3]: 63% and 66%
Population Fragmented Nuclei (%) [3]: 32% and 15%
Population Healthy Nuclei (%) [3]: 57% and 77%
Population Hoechst High Intensity Objects (%) [3]: 1% and 0%
Population Membrane Permeable-Phenotype (%) [3]: 5% and 2%
Population Mitochondria Different-Phenotype (%) [3]: 2%
Population Mitotic Cells (%) [3]: 36% and 33%
Population Normal (%) [3]: 98% and 99%
Population Pyknosed Nuclei (%) [3]: 9% and 6%
Population Tubulin-Different-Phenotype (%) [3]: 3% and 1%
Total Cell Count [3]: 236 and 145
Population Apoptotic (%) [4]: 92% and 66%
Population Fragmented Nuclei (%) [4]: 25% and 15%
Population Healthy Nuclei (%) [4]: 65% and 75%
Population Hoechst High Intensity Objects (%) [4]: 0% and 2%
Population Membrane Permeable-Phenotype (%) [4]: 10% and 6%
Population Mitochondria Different-Phenotype (%) [4]: 3% and 5%
Population Normal (%) [4]: 99% and 97%
Population Pyknosed Nuclei (%) [4]: 9% and 8%
Population Tubulin-Different-Phenotype (%) [4]: 3% and 2%
Total Cell Count [4]: 284 and 143
Population Apoptotic (%) [5]: 77% and 90%
Population Fragmented Nuclei (%) [5]: 23% and 15%
Population Healthy Nuclei (%) [5]: 69% and 74%
Population Hoechst High Intensity Objects (%) [5]: 2% and 1%
Population Membrane Permeable-Phenotype (%) [5]: 3% and 6%
Population Mitochondria Different-Phenotype (%) [5]: 3% and 2%
Population Mitotic Cells (%) [5]: 22% and 10%
Population Normal (%) [5]: 97% and 98%
Population Pyknosed Nuclei (%) [5]: 6% and 10%
Population Tubulin-Different-Phenotype (%) [5]: 2% and 1%
Total Cell Count [5]: 339 and 201
Population Apoptotic (%) [6]: 87% and 83%
Population Fragmented Nuclei (%) [6]: 22% and 12%
Population Healthy Nuclei (%) [6]: 68% and 77%
Population Hoechst High Intensity Objects (%) [6]: 4% and 1%
Population Membrane Permeable-Phenotype (%) [6]: 6% and 5%
Population Mitochondria Different-Phenotype (%) [6]: 2% and 4%
Population Mitotic Cells (%) [6]: 12% and 16%
Population Normal (%) [6]: 95% and 98%
Population Pyknosed Nuclei (%) [6]: 9%
Population Tubulin-Different-Phenotype (%) [6]: 2% and 4%
Total Cell Count [6]: 354 and 189
